Reference: ChEMBL document CHEMBL5303300, “EUbOPEN Chemogenomics Library - Multiplex” (2023)
Values joined by “and” are separate entries in the source; they are usually repeats but may differ in a detail not shown here. Identical values can stand only once.

Test system: Fibroblast
Assay: Multiplex assay against human fibroblast
Assay type: toxicity, cell-based
Settings: number of replicates 2
Summary of the method: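 At seeding, live cells were stained with Hoechst33342, BioTracker Green Microtubule Cytoskeleton Dye, MitoTracker Red and Annexin V Alexa Fluor 680. After compound addition they were imaged on a CQ1 microscope at 37°C and 5% CO2, and CellPathfinder machine-learning gating sorted them into Hoechst high-intensity objects or normal cells, with normal cells further split into healthy, pyknosed or fragmented nuclei and pyknosed cells into mitotic or apoptotic. Tubulin, mitochondrial-mass and membrane-permeability phenotypes are given as per cents of cells with healthy nuclei.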

[1] = 12 h, 1 µM, compound concentration 1 uM
[2] = 12 h, 10 µM, compound concentration 10 uM
[3] = 24 h, 1 µM, compound concentration 1 uM
[4] = 24 h, 10 µM, compound concentration 10 uM
[5] = 48 h, 1 µM, compound concentration 1 uM
[6] = 48 h, 10 µM, compound concentration 10 uM

For `COc1ccc(F)c(F)c1C(=O)c1cnc(NC2CCN(S(C)(=O)=O)CC2)nc1N` [RG-547], the “Population Apoptotic (%)” value [1] was 48% and 56%, the “Population Fragmented Nuclei (%)” value [1] was 5% and 8% and the “Population Healthy Nuclei (%)” value [1] was 78% and 70%. For the same compound, the “Population Hoechst High Intensity Objects (%)” value [1] was 0%, the “Population Membrane Permeable-Phenotype (%)” value [1] was 2% and 5% and the “Population Mitochondria Different-Phenotype (%)” value [1] was 0%. For the same compound, the “Population Mitotic Cells (%)” value [1] was 51% and 43%, the “Population Normal (%)” value [1] was 100% and the “Population Pyknosed Nuclei (%)” value [1] was 15% and 20%. For the same compound, the “Population Tubulin-Different-Phenotype (%)” value [1] was 2% and 9%, the “Total Cell Count” value [1] was 173 and 188 and the “Population Apoptotic (%)” value [2] was 50% and 56%. For the same compound, the “Population Fragmented Nuclei (%)” value [2] was 13% and 12%, the “Population Healthy Nuclei (%)” value [2] was 73% and 72% and the “Population Hoechst High Intensity Objects (%)” value [2] was 0%. For the same compound, the “Population Membrane Permeable-Phenotype (%)” value [2] was 7% and 5%, the “Population Mitochondria Different-Phenotype (%)” value [2] was 3% and 2% and the “Population Mitotic Cells (%)” value [2] was 50% and 43%. The “Population Normal (%)” value [2] was 99% and 100%, the “Population Pyknosed Nuclei (%)” value [2] was 13% and 15% and the “Population Tubulin-Different-Phenotype (%)” value [2] was 30% and 17%. For the same compound, the “Total Cell Count” value [2] was 192 and 209, the “Population Apoptotic (%)” value [3] was 57% and 67% and the “Population Fragmented Nuclei (%)” value [3] was 9% and 10%. For the same compound, the “Population Healthy Nuclei (%)” value [3] was 77% and 69%, the “Population Hoechst High Intensity Objects (%)” value [3] was 0% and the “Population Membrane Permeable-Phenotype (%)” value [3] was 4% and 5%. For the same compound, the “Population Mitochondria Different-Phenotype (%)” value [3] was 1% and 0%, the “Population Mitotic Cells (%)” value [3] was 42% and 32% and the “Population Normal (%)” value [3] was 100%. For the same compound, the “Population Pyknosed Nuclei (%)” value [3] was 13% and 20%, the “Population Tubulin-Different-Phenotype (%)” value [3] was 7% and the “Total Cell Count” value [3] was 196 and 184. For the same compound, the “Population Apoptotic (%)” value [4] was 61% and 75%, the “Population Fragmented Nuclei (%)” value [4] was 9% and 11% and the “Population Healthy Nuclei (%)” value [4] was 72% and 74%. For the same compound, the “Population Hoechst High Intensity Objects (%)” value [4] was 0%, the “Population Membrane Permeable-Phenotype (%)” value [4] was 7% and 5% and the “Population Mitochondria Different-Phenotype (%)” value [4] was 6% and 4%. The “Population Mitotic Cells (%)” value [4] was 38% and 25%, the “Population Normal (%)” value [4] was 100% and the “Population Pyknosed Nuclei (%)” value [4] was 18% and 13%. For the same compound, the “Population Tubulin-Different-Phenotype (%)” value [4] was 35% and 26%, the “Total Cell Count” value [4] was 194 and 201 and the “Population Apoptotic (%)” value [5] was 44% and 71%. For the same compound, the “Population Fragmented Nuclei (%)” value [5] was 20% and 11%, the “Population Healthy Nuclei (%)” value [5] was 44% and 70% and the “Population Hoechst High Intensity Objects (%)” value [5] was 3% and 0%. For the same compound, the “Population Mitochondria Different-Phenotype (%)” value [5] was 9% and 0%, the “Population Mitotic Cells (%)” value [5] was 55% and 28% and the “Population Normal (%)” value [5] was 96% and 100%. For the same compound, the “Population Pyknosed Nuclei (%)” value [5] was 36% and 17%, the “Population Apoptotic (%)” value [6] was 84% and 68% and the “Population Fragmented Nuclei (%)” value [6] was 8% and 11%. The “Population Healthy Nuclei (%)” value [6] was 62%, the “Population Hoechst High Intensity Objects (%)” value [6] was 0% and the “Population Membrane Permeable-Phenotype (%)” value [6] was 17% and 18%. The “Population Mitochondria Different-Phenotype (%)” value [6] was 2% and 6%, the “Population Mitotic Cells (%)” value [6] was 15% and 31% and the “Population Normal (%)” value [6] was 100%. The “Population Pyknosed Nuclei (%)” value [6] was 28% and 25%, the “Population Tubulin-Different-Phenotype (%)” value [6] was 43% and 38% and the “Total Cell Count” value [6] was 179 and 184.

In the case of `COc1ccncc1C(=O)NC(=O)Nc1ccc(-c2ccccc2)c(C(F)(F)F)c1`, the “Population Apoptotic (%)” value [1] is reported as 43% and 32%, the “Population Fragmented Nuclei (%)” value [1] is reported as 7% and 12% and the “Population Healthy Nuclei (%)” value [1] is reported as 73% and 71%. For the same compound, the “Population Hoechst High Intensity Objects (%)” value [1] was 0%, the “Population Membrane Permeable-Phenotype (%)” value [1] was 5% and 3% and the “Population Mitochondria Different-Phenotype (%)” value [1] was 1% and 2%. For the same compound, the “Population Mitotic Cells (%)” value [1] was 56% and 67%, the “Population Normal (%)” value [1] was 99% and 100% and the “Population Pyknosed Nuclei (%)” value [1] was 19% and 15%. For the same compound, the “Population Tubulin-Different-Phenotype (%)” value [1] was 6% and 5%, the “Total Cell Count” value [1] was 158 and 217 and the “Population Apoptotic (%)” value [2] was 38% and 50%. For the same compound, the “Population Fragmented Nuclei (%)” value [2] was 8% and 16%, the “Population Healthy Nuclei (%)” value [2] was 69% and the “Population Hoechst High Intensity Objects (%)” value [2] was 0%. For the same compound, the “Population Membrane Permeable-Phenotype (%)” value [2] was 9% and 5%, the “Population Mitochondria Different-Phenotype (%)” value [2] was 2% and the “Population Mitotic Cells (%)” value [2] was 61% and 50%. For the same compound, the “Population Normal (%)” value [2] was 100%, the “Population Pyknosed Nuclei (%)” value [2] was 22% and 13% and the “Population Tubulin-Different-Phenotype (%)” value [2] was 22% and 16%. The “Total Cell Count” value [2] was 213 and 202, the “Population Apoptotic (%)” value [3] was 59% and 44% and the “Population Fragmented Nuclei (%)” value [3] was 19% and 15%. The “Population Healthy Nuclei (%)” value [3] was 61% and 68%, the “Population Hoechst High Intensity Objects (%)” value [3] was 0% and the “Population Membrane Permeable-Phenotype (%)” value [3] was 4% and 6%. For the same compound, the “Population Mitochondria Different-Phenotype (%)” value [3] was 1% and 2%, the “Population Mitotic Cells (%)” value [3] was 40% and 55% and the “Population Normal (%)” value [3] was 100%. The “Population Pyknosed Nuclei (%)” value [3] was 19% and 16%, the “Population Tubulin-Different-Phenotype (%)” value [3] was 12% and 10% and the “Total Cell Count” value [3] was 189 and 219. The “Population Apoptotic (%)” value [4] was 46% and 65%, the “Population Fragmented Nuclei (%)” value [4] was 10% and 18% and the “Population Healthy Nuclei (%)” value [4] was 66% and 70%. The “Population Hoechst High Intensity Objects (%)” value [4] was 0%, the “Population Membrane Permeable-Phenotype (%)” value [4] was 6% and 4% and the “Population Mitochondria Different-Phenotype (%)” value [4] was 0% and 2%. For the same compound, the “Population Mitotic Cells (%)” value [4] was 53% and 34%, the “Population Normal (%)” value [4] was 100% and the “Population Pyknosed Nuclei (%)” value [4] was 22% and 11%. The “Population Tubulin-Different-Phenotype (%)” value [4] was 19% and 12%, the “Total Cell Count” value [4] was 215 and 203 and the “Population Apoptotic (%)” value [5] was 75% and 63%. The “Population Fragmented Nuclei (%)” value [5] was 13% and 16%, the “Population Healthy Nuclei (%)” value [5] was 69% and 74% and the “Population Hoechst High Intensity Objects (%)” value [5] was 0%. For the same compound, the “Population Membrane Permeable-Phenotype (%)” value [5] was 4% and 7%, the “Population Mitochondria Different-Phenotype (%)” value [5] was 0% and the “Population Mitotic Cells (%)” value [5] was 25% and 36%. For the same compound, the “Population Normal (%)” value [5] was 100% and 99%, the “Population Pyknosed Nuclei (%)” value [5] was 16% and 9% and the “Population Tubulin-Different-Phenotype (%)” value [5] was 4% and 6%. The “Total Cell Count” value [5] was 173 and 239, the “Population Apoptotic (%)” value [6] was 66% and the “Population Fragmented Nuclei (%)” value [6] was 9% and 16%. The “Population Healthy Nuclei (%)” value [6] was 79% and 77%, the “Population Hoechst High Intensity Objects (%)” value [6] was 0% and the “Population Membrane Permeable-Phenotype (%)” value [6] was 9% and 1%. The “Population Mitochondria Different-Phenotype (%)” value [6] was 0% and 1%, the “Population Mitotic Cells (%)” value [6] was 33% and the “Population Normal (%)” value [6] was 100%. For the same compound, the “Population Pyknosed Nuclei (%)” value [6] was 10% and 6%, the “Population Tubulin-Different-Phenotype (%)” value [6] was 11% and 4% and the “Total Cell Count” value [6] was 221 and 197.
